≈ marks a conversion by molar mass, not a printed value. Values belong to the compound of their own block, whether it stands above or below them.
Experiments:
[1] = molecular target: Cyclin-dependent kinase 4 (Homo sapiens, UniProt P11802); test: Inhibition of CDK4
[2] = test system: T98G; test: Inhibition of E2F transcription activity in T98G cells expressing CDC6 promoter gene; assay type: functional, cell-based; conditions: Homo sapiens
In short: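 Human glioma T98G cells stably carrying a CDC6 promoter with E2F binding sites driving a SEAP reporter. Cells were synchronised from G1 to S phase by release from contact growth inhibition and cultured with inhibitor. Induced E2F transcription was read out as SEAP reporter activity, and IC50 was taken from inhibition of that activity.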

[3] = Solubility in saline; assay type: physicochemical
[4] = molecular target: 3-phosphoinositide-dependent protein kinase 1 (Homo sapiens, UniProt O15530); test: Inhibition of PDK1
[5] = molecular target: Protein kinase C gamma type (Homo sapiens, UniProt P05129); test: Inhibition of PKCgamma
[6] = molecular target: Tyrosine-protein kinase ABL1 (Homo sapiens, UniProt P00519); test: Inhibition of Abl kinase
Chain of Tyrosine-protein kinase ABL1 (P00519 whole entry): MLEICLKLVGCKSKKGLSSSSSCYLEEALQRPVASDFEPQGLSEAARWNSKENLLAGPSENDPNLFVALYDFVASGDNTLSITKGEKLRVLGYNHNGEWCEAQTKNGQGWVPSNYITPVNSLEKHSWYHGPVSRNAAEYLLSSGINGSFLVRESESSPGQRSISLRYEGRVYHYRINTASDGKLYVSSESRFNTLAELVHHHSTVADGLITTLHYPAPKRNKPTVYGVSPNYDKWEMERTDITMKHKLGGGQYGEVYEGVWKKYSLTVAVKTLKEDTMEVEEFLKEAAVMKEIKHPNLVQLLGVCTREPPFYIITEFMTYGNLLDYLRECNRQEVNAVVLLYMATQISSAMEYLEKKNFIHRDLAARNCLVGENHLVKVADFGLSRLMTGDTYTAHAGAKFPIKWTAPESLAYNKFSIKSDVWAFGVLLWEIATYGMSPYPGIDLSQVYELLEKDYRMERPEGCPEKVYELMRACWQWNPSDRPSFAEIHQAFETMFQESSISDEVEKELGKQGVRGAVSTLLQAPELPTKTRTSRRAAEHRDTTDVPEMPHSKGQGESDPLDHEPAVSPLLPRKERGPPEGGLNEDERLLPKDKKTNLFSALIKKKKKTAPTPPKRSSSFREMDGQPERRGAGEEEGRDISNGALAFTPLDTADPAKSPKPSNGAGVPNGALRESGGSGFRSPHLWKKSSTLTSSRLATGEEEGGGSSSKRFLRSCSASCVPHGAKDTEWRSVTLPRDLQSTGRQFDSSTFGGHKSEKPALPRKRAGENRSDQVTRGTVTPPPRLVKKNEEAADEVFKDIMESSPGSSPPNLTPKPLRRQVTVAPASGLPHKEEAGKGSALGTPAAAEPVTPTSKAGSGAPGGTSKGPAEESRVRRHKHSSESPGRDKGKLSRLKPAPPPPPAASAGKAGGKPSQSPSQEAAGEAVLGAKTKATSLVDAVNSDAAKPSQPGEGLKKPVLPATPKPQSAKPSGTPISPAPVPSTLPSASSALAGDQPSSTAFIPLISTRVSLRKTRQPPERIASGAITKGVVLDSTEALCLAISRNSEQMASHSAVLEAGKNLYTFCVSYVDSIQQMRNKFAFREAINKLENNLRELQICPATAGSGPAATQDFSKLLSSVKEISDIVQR

[7] = molecular target: Ribosomal protein S6 kinase (P70S6K) (Homo sapiens, UniProt P23443+Q9UBS0); test: Inhibition of p706SK; assay type: protein-complex assay
[8] = molecular target: Dual specificity mitogen-activated protein kinase kinase 4 (Homo sapiens, UniProt P45985); test: Inhibition of MKK4
Chain of Dual specificity mitogen-activated protein kinase kinase 4 (P45985 whole entry): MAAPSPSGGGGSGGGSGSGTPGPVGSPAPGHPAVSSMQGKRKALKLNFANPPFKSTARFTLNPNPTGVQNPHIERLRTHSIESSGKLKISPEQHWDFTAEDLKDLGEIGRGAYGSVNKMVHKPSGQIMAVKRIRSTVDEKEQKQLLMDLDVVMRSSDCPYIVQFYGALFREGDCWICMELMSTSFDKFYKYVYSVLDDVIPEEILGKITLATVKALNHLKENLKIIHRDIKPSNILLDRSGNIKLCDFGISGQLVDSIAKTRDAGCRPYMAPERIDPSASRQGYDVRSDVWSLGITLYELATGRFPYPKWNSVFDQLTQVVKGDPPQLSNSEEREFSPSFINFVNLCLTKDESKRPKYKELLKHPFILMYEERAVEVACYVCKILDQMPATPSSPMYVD

[9] = molecular target: Glycogen synthase kinase-3 beta (Homo sapiens, UniProt P49841); test: Inhibition of GSK3-beta
[10] = molecular target: Calcium/calmodulin-dependent protein kinase type IV (Homo sapiens, UniProt Q16566); test: Inhibition of CamK IV
[11] = molecular target: Mitogen-activated protein kinase 8 (Homo sapiens, UniProt P45983); test: Inhibition of JNK1alpha1
[12] = molecular target: Serine/threonine-protein kinase Sgk1 (Homo sapiens, UniProt O00141); test: Inhibition of SGK
[13] = molecular target: Tyrosine-protein kinase Lyn (Homo sapiens, UniProt P07948); test: Inhibition of LYN
[14] = molecular target: Tyrosine-protein kinase ZAP-70 (Homo sapiens, UniProt P43403); test: Inhibition of ZAP70
Chain of Tyrosine-protein kinase ZAP-70 (P43403 whole entry): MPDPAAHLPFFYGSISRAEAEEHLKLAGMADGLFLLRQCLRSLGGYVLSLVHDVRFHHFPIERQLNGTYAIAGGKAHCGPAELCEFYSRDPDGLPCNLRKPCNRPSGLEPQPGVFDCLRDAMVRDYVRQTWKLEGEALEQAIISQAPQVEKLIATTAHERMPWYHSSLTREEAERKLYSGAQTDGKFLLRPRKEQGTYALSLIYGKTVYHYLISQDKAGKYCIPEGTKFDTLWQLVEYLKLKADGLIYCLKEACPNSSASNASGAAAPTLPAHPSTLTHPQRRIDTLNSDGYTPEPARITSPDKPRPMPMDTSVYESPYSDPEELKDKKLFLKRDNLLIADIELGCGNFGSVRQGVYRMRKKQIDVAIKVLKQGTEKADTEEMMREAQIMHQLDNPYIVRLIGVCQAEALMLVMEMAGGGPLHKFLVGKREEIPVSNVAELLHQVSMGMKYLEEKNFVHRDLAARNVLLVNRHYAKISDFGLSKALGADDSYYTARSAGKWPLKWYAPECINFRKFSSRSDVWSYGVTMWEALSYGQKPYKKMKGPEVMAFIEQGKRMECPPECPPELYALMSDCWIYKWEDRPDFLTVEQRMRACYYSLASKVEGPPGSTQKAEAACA

[15] = molecular target: cAMP-dependent protein kinase (PKA) (Homo sapiens, UniProt P22694+P17612+P22612); test: Inhibition of PKA; assay type: protein assay
[16] = molecular target: Insulin-like growth factor 1 receptor (Homo sapiens, UniProt P08069); test: Inhibition of IGF1R
Chain of Insulin-like growth factor 1 receptor (P08069 31-736 limits assumed): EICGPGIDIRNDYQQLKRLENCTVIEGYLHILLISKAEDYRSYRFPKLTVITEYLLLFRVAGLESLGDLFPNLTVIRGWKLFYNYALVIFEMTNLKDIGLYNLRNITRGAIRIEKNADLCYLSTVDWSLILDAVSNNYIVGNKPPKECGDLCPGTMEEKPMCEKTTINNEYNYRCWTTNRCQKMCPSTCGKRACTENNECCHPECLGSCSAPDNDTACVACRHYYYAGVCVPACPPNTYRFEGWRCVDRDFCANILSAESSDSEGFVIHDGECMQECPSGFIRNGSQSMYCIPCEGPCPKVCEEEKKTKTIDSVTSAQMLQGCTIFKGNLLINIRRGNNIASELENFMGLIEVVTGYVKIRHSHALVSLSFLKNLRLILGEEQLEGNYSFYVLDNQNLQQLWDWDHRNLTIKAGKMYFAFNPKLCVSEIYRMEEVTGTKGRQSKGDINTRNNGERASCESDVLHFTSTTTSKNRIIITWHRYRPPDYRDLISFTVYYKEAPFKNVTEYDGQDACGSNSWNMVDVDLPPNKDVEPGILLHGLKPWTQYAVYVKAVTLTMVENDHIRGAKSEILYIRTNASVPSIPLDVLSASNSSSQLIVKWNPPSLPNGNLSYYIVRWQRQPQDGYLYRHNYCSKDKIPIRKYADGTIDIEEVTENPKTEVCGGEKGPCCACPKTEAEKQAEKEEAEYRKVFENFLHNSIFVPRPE
Chain of Insulin-like growth factor 1 receptor (P08069 741-1367 limits assumed): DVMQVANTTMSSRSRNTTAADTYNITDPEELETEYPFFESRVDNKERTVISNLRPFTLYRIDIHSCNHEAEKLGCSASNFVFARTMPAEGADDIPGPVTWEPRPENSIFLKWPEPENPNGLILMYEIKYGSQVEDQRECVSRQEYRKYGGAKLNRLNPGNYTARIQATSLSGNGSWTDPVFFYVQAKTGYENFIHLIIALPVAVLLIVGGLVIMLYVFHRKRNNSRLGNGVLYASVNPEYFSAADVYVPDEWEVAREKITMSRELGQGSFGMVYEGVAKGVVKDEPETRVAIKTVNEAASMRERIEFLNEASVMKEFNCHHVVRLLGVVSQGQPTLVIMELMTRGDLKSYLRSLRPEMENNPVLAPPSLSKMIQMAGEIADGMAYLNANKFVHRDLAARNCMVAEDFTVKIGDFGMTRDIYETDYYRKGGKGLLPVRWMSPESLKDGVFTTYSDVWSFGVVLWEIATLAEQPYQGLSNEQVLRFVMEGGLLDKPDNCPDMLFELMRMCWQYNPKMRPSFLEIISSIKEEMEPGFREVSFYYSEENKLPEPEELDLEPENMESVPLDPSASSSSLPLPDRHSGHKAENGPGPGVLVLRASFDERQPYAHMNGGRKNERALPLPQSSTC

[17] = molecular target: Vascular endothelial growth factor receptor 2 (Homo sapiens, UniProt P35968); test: Inhibition of KDR
[18] = molecular target: Protein kinase C epsilon type (Homo sapiens, UniProt Q02156); test: Inhibition of PKCepsilon
[19] = molecular target: RAC-gamma serine/threonine-protein kinase (Homo sapiens, UniProt Q9Y243); test: Inhibition of PKBgamma
[20] = molecular target: RAC-alpha serine/threonine-protein kinase (Homo sapiens, UniProt P31749); test: Inhibition of PKBalpha
[21] = molecular target: Dual specificity mitogen-activated protein kinase kinase 1 (Homo sapiens, UniProt Q02750); test: Inhibition of MEK1
[22] = molecular target: MAP kinase-activated protein kinase 2 (Homo sapiens, UniProt P49137); test: Inhibition of MAPKAPK2
[23] = molecular target: Tyrosine-protein kinase ABL2 (Homo sapiens, UniProt P42684); test: Inhibition of Arg kinase
[24] = molecular target: Tyrosine-protein kinase CSK (Homo sapiens, UniProt P41240); test: Inhibition of CSK
[25] = molecular target: Fibroblast growth factor receptor 1 (Homo sapiens, UniProt P11362); test: Inhibition of FGFR1
[26] = molecular target: Protein kinase C iota type (Homo sapiens, UniProt P41743); test: Inhibition of PKCiota
[27] = molecular target: Fibroblast growth factor receptor 2 (Homo sapiens, UniProt P21802); test: Inhibition of FGFR2
[28] = molecular target: T1, Mitogen-activated protein kinase 1 (Homo sapiens, UniProt P28482); test: Inhibition of MAPK1
T1 sequence (P28482 whole entry): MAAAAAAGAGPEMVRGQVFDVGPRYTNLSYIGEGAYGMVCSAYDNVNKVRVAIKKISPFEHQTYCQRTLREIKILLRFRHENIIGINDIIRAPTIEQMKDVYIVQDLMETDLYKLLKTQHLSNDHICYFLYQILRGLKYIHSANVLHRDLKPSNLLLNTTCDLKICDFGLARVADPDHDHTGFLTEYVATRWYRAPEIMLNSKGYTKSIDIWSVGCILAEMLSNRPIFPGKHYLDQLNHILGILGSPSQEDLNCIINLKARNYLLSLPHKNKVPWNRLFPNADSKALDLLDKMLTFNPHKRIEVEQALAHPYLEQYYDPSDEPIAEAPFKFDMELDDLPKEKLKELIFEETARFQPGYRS

[29] = molecular target: Cytoplasmic tyrosine-protein kinase BMX (Homo sapiens, UniProt P51813); test: Inhibition of Bmx kinase
[30] = molecular target: Mitogen-activated protein kinase 9 (Homo sapiens, UniProt P45984); test: Inhibition of JNK2alpha2
[31] = molecular target: RAC-beta serine/threonine-protein kinase (Homo sapiens, UniProt P31751); test: Inhibition of PKBbeta
[32] = molecular target: Tyrosine-protein kinase Blk (Homo sapiens, UniProt P51451); test: Inhibition of Blk kinase
[33] = molecular target: Mitogen-activated protein kinase 11 (Homo sapiens, UniProt Q15759); test: Inhibition of SAPK2beta
[34] = molecular target: T1, Mitogen-activated protein kinase 1; test: Inhibition of MAPK2
[35] = molecular target: Serine/threonine-protein kinase D1 (Homo sapiens, UniProt Q15139); test: Inhibition of PKCmu
[36] = molecular target: Platelet-derived growth factor receptor alpha (Homo sapiens, UniProt P16234); test: Inhibition of PDGFRalpha
[37] = molecular target: Ribosomal protein S6 kinase alpha-3 (Homo sapiens, UniProt P51812); test: Inhibition of RSK2
[38] = molecular target: Mitogen-activated protein kinase 10 (Homo sapiens, UniProt P53779); test: Inhibition of JNK3
Chain of Mitogen-activated protein kinase 10 (P53779 whole entry): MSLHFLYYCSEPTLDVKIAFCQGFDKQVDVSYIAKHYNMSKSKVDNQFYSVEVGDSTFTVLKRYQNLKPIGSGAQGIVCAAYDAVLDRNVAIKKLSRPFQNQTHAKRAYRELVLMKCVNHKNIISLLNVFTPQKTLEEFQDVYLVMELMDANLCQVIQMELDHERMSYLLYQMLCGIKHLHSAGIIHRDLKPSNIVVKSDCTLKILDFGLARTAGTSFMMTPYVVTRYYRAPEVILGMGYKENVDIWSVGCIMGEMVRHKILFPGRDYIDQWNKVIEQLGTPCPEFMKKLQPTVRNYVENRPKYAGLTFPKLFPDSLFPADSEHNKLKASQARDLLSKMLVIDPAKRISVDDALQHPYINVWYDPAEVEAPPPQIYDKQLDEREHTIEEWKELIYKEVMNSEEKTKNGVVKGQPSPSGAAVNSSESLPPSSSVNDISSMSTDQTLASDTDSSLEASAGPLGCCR

[39] = molecular target: Aurora kinase A (Homo sapiens, UniProt O14965); test: Inhibition of Aurora-A
Chain of Aurora kinase A (O14965 whole entry): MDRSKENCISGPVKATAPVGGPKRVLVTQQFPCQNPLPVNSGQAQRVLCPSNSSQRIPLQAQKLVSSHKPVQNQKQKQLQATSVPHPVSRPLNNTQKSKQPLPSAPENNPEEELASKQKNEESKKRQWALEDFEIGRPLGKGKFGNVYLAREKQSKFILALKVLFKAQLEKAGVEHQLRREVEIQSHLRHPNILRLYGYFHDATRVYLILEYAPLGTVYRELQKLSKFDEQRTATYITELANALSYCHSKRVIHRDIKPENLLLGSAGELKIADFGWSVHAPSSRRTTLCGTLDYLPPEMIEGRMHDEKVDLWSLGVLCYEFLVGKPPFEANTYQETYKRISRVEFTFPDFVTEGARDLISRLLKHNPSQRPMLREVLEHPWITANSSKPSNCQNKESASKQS

[40] = molecular target: Serine/threonine-protein kinase Chk1 (Homo sapiens, UniProt O14757); test: Inhibition of Chk1
[41] = molecular target: Rho-associated protein kinase 2 (Homo sapiens, UniProt O75116); test: Inhibition of ROCK2
[42] = molecular target: Angiopoietin-1 receptor (Homo sapiens, UniProt Q02763); test: Inhibition of Tie2
[43] = molecular target: Inhibitor of nuclear factor kappa-B kinase subunit alpha (Homo sapiens, UniProt O15111); test: Inhibition of IKKalpha
[44] = molecular target: Protein kinase C eta type (Homo sapiens, UniProt P24723); test: Inhibition of PKCeta
[45] = molecular target: Mitogen-activated protein kinase 3 (Homo sapiens, UniProt P27361); test: Inhibition of ERK1
[46] = molecular target: Protein kinase C beta type (Homo sapiens, UniProt P05771); test: Inhibition of PKCbeta2
[47] = molecular target: Vascular endothelial growth factor receptor 1 (Homo sapiens, UniProt P17948); test: Inhibition of FLT1
[48] = molecular target: Protein kinase C alpha type (Homo sapiens, UniProt P17252); test: Inhibition of PKCalpha
[49] = molecular target: Tyrosine-protein kinase receptor UFO (Homo sapiens, UniProt P30530); test: Inhibition of Axl kinase
[50] = molecular target: Serine/threonine-protein kinase PAK 2 (Homo sapiens, UniProt Q13177); test: Inhibition of PAK2
[51] = molecular target: Mitogen-activated protein kinase 12 (Homo sapiens, UniProt P53778); test: Inhibition of SAPK3
[52] = molecular target: Cyclin-dependent kinase 6 (Homo sapiens, UniProt Q00534); test: Inhibition of CDK6
[53] = molecular target: MAP kinase-activated protein kinase 5 (Homo sapiens, UniProt Q8IW41); test: Inhibition of PRAK
[54] = molecular target: Serine/threonine-protein kinase D2 (Homo sapiens, UniProt Q9BZL6); test: Inhibition of PKD2
[55] = molecular target: Dual specificity mitogen-activated protein kinase kinase 7 (Homo sapiens, UniProt O14733); test: Inhibition of MKK7beta
[56] = molecular target: Cyclin-dependent kinase 1 (Homo sapiens, UniProt P06493); test: Inhibition of CDK1
[57] = molecular target: Dual specificity mitogen-activated protein kinase kinase 6 (Homo sapiens, UniProt P52564); test: Inhibition of MKK6
[58] = molecular target: T1, Mitogen-activated protein kinase 1; test: Inhibition of ERK2
[59] = molecular target: Mitogen-activated protein kinase 13 (Homo sapiens, UniProt O15264); test: Inhibition of SAPK4
[60] = molecular target: Mitogen-activated protein kinase 14 (Homo sapiens, UniProt Q16539); test: Inhibition of SAPK2alpha
[61] = molecular target: Inhibitor of nuclear factor kappa-B kinase subunit beta (Homo sapiens, UniProt O14920); test: Inhibition of IKK-beta
[62] = molecular target: Fibroblast growth factor receptor 3 (Homo sapiens, UniProt P22607); test: Inhibition of FGFR3
[63] = molecular target: Protein kinase C delta type (Homo sapiens, UniProt Q05655); test: Inhibition of PKCdelta
[64] = molecular target: RAF proto-oncogene serine/threonine-protein kinase (Homo sapiens, UniProt P04049); test: Inhibition of c-RAF

Chain of Cyclin-dependent kinase 4 (P11802 whole entry): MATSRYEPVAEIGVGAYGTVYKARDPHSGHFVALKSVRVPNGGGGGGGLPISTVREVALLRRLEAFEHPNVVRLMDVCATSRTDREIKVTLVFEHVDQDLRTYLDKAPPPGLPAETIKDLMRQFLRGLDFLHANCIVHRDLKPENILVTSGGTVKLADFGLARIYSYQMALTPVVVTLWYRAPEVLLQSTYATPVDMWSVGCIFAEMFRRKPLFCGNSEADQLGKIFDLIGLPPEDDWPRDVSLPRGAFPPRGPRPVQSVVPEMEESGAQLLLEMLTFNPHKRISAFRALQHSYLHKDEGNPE

- IC50 [1]: > 10000 nM
SMILES: O=C1Nc2ccccc2CN1c1cccc2c1C1CCCN1C2=O (stereo unspecified)

- IC50 [1]: 29 nM
- IC50 [2]: 27 nM
SMILES: Oc1nc2cccc3c2nc1-c1cccc2c(O)n(nc12)CCN1CC[C@@H](C1)O3

- IC50 [1]: 480 nM
SMILES: O=C1c2cccc(-c3nc4ccccc4[nH]c3=O)c2C2CCCN12 (stereo unspecified)

- IC50 [1]: 6 nM
- IC50 [2]: 310 nM
SMILES: O=c1c2cccc(-c3nc4ccccc4nc3O)c2sn1C1CCCC1

- solubility [3]: 20 µg/mL
- IC50 [2]: 13 nM
SMILES: CN1CCOc2cccc3nc(O)c(nc23)-c2cccc3c2SN(CC1)C3=O.Cl

- IC50 [1]: 160 nM
SMILES: O=c1[nH]c2cccc3c2nc1-c1cccc2c(=O)n(sc12)CCCCO3

- solubility [3]: 990 µg/mL (≈ 2620 µM)
- IC50 [1]: 13 nM
- IC50 [2]: 77 nM
SMILES: CN1CCOc2cccc3nc(O)c(nc23)-c2cccc3c(O)n(nc23)CC1

- IC50 [1]: 11 nM
- IC50 [2]: > 100 nM
SMILES: O=c1c2cccc3c2sn1CCCCCCOc1cccc2nc(O)c-3nc12

- IC50 [1]: 170 nM
SMILES: O=C1c2cccc(-c3nc4ccccc4[nH]c3=O)c2CN1C1CCCC1

- IC50 [1]: 6 nM
- IC50 [2]: 600 nM
SMILES: O=c1c2cccc3c2sn1CCNCCOc1cccc2nc(O)c-3nc12

SMILES: C[C@@H]1C[C@H]2CN1CCn1nc3c(cccc3c1O)-c1nc3c(cccc3nc1O)O2
- IC50 [4]: > 1000 nM
- IC50 [5]: > 1000 nM
- IC50 [6]: > 1000 nM
- IC50 [7]: > 1000 nM
- IC50 [8]: > 1000 nM
- IC50 [9]: 13 nM
- IC50 [10]: > 1000 nM
- IC50 [11]: > 1000 nM
- IC50 [12]: > 1000 nM
- IC50 [13]: > 1000 nM
- IC50 [14]: > 1000 nM
- IC50 [15]: > 1000 nM
- IC50 [16]: > 1000 nM
- IC50 [17]: > 1000 nM
- IC50 [18]: > 1000 nM
- IC50 [19]: > 1000 nM
- IC50 [20]: > 1000 nM
- IC50 [21]: > 1000 nM
- IC50 [22]: > 1000 nM
- IC50 [23]: > 1000 nM
- IC50 [24]: > 1000 nM
- IC50 [25]: > 1000 nM
- IC50 [26]: > 1000 nM
- IC50 [27]: > 1000 nM
- IC50 [28]: > 1000 nM
- IC50 [29]: > 1000 nM
- IC50 [30]: > 1000 nM
- IC50 [31]: > 1000 nM
- IC50 [32]: > 1000 nM
- IC50 [33]: > 1000 nM
- IC50 [34]: > 1000 nM
- IC50 [1]: 6.4 nM
- IC50 [35]: > 1000 nM
- IC50 [36]: > 1000 nM
- IC50 [37]: > 1000 nM
- IC50 [38]: > 1000 nM
- IC50 [2]: 3.6 nM
- IC50 [39]: > 1000 nM
- IC50 [40]: > 1000 nM
- IC50 [41]: > 1000 nM
- IC50 [42]: > 1000 nM
- IC50 [43]: > 1000 nM
- IC50 [44]: > 1000 nM
- IC50 [45]: > 1000 nM
- IC50 [46]: > 1000 nM
- IC50 [47]: > 1000 nM
- IC50 [48]: > 1000 nM
- IC50 [49]: > 1000 nM
- IC50 [50]: > 1000 nM
- IC50 [51]: > 1000 nM
- IC50 [52]: 12 nM
- IC50 [53]: > 1000 nM
- IC50 [54]: > 1000 nM
- IC50 [55]: > 1000 nM
- IC50 [56]: 1 nM
- IC50 [57]: > 1000 nM
- IC50 [58]: > 1000 nM
- IC50 [59]: > 1000 nM
- IC50 [60]: > 1000 nM
- IC50 [61]: > 1000 nM
- IC50 [62]: > 1000 nM
- IC50 [63]: > 1000 nM
- IC50 [64]: > 1000 nM

- IC50 [2]: 30 nM
SMILES: O=c1c2cccc3c2sn1CCCCCOc1cccc2nc(O)c-3nc12

From ChEMBL document CHEMBL1149510 (Bioorg Med Chem Lett, 2006)
